Data from ChEMBL document CHEMBL1146361, “Studies on acyclic pyrimidines as inhibitors of mycobacteria” (Bioorg Med Chem, 2007).
Calls of active or inactive are those of the source. The calls are words filed in the database; no cut-off is given here.

Legend:
[1] = test system: Mycobacterium tuberculosis; assay: Antimycobacterial activity against Mycobacterium tuberculosis H37Ra by MABA; type: functional; set-up: concentration or dose not given beside the values
In short: (§1)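 Compounds in DMSO (100× highest final concentration), diluted in 7H9GC; tested at 100, 50, 10 and 1 µg/mL in triplicate, three experiments. Frozen inoculum diluted in 7H9GC. Read visually and spectrophotometrically. […], mean given. Visual MIC = lowest concentration preventing blue-to-pink change.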

Mycobacterium avium [2] = assay: Antimycobacterial activity against Mycobacterium avium ATCC 25291; type: functional; set-up: concentration or dose not given beside the values; in short: as §1
Staphylococcus aureus = assay: Antibacterial activity against Staphylococcus aureus up to 100 ug/ml after 16 to 20 hrs by broth microdilution method; type: functional, organism-based
[3] = test system: Staphylococcus epidermidis; assay: Antibacterial activity against Staphylococcus epidermidis up to 100 ug/ml after 16 to 20 hrs by broth microdilution method; type: functional, organism-based
Enterococcus faecalis = assay: Antibacterial activity against Enterococcus faecalis up to 100 ug/ml after 16 to 20 hrs by broth microdilution method; type: functional, organism-based
Bacillus subtilis = assay: Antibacterial activity against Bacillus subtilis up to 100 ug/ml after 16 to 20 hrs by broth microdilution method; type: functional, organism-based
Streptococcus pneumoniae = assay: Antibacterial activity against Streptococcus pneumoniae up to 100 ug/ml after 16 to 20 hrs by broth microdilution method; type: functional, organism-based
Salmonella typhimurium = assay: Antibacterial activity against Salmonella Typhimurium up to 100 ug/ml after 16 to 20 hrs by broth microdilution method; type: functional, organism-based; conditions: Salmonella enterica subsp. enterica serovar Typhimurium
Escherichia coli = assay: Antibacterial activity against Escherichia coli up to 100 ug/ml after 16 to 20 hrs by broth microdilution method; type: functional, organism-based
Proteus vulgaris = assay: Antibacterial activity against Proteus vulgaris up to 100 ug/ml after 16 to 20 hrs by broth microdilution method; type: functional, organism-based
Pseudomonas aeruginosa = assay: Antibacterial activity against Pseudomonas aeruginosa up to 100 ug/ml after 16 to 20 hrs by broth microdilution method; type: functional, organism-based
[4] = test system: Mycobacterium tuberculosis; assay: Antimycobacterial activity against Mycobacterium tuberculosis H37Ra at 100 ug/mL after 24 to 48 hrs by MABA; type: functional; in short: as §1
[5] = test system: Mycobacterium tuberculosis; assay: Antimycobacterial activity against Mycobacterium tuberculosis H37Ra at 50 ug/mL after 24 to 48 hrs by MABA; type: functional; in short: as §1
[6] = test system: Mycobacterium tuberculosis; assay: Antimycobacterial activity against Mycobacterium tuberculosis H37Ra at 10 ug/mL after 24 to 48 hrs by MABA; type: functional; in short: as §1
Mycobacterium avium [7] = assay: Antimycobacterial activity against Mycobacterium avium ATCC 25291 at 100 ug/mL after 24 to 48 hrs by MABA; type: functional; in short: as §1
Mycobacterium avium [8] = assay: Antimycobacterial activity against Mycobacterium avium ATCC 25291 at 50 ug/mL after 24 to 48 hrs by MABA; type: functional; in short: as §1
HepG2 = assay: Toxicity against HepG2 cells; type: functional, cell-based; conditions: Homo sapiens

Row | Compound | Inhibition [1] | Inhibition (Mycobacterium avium [2]) | Activity (Staphylococcus aureus) | Activity [3] | Activity (Enterococcus faecalis) | Activity (Bacillus subtilis) | Activity (Streptococcus pneumoniae) | Activity (Salmonella typhimurium) | Activity (Escherichia coli) | Activity (Proteus vulgaris) | Activity (Pseudomonas aeruginosa) | inhibition at 100 µg/mL [4] | inhibition at 50 µg/mL [5] | inhibition at 10 µg/mL [6] | inhibition at 100 µg/mL (Mycobacterium avium [7]) | inhibition at 50 µg/mL (Mycobacterium avium [8]) | Activity (HepG2)
1 | CCCCCC#Cc1cn(COCCO)c(=O)[nH]c1=O | 0% | 0% | inactive | inactive | inactive | inactive | inactive | inactive | inactive | inactive | inactive |  |  |  |  |  | 
2 | C=C(N=[N+]=[N-])c1cn(COC(CO)CO)c(=O)[nH]c1=O | 0% | 0% | inactive | inactive | inactive | inactive | inactive | inactive | inactive | inactive | inactive |  |  |  |  |  | 
3 | O=c1[nH]c(=O)n(COCCO)cc1F | 0% | 0% | inactive | inactive | inactive | inactive | inactive | inactive | inactive | inactive | inactive |  |  |  |  |  | 
4 | O=c1ccn(COCCO)c(=O)[nH]1 | 0% | 0% | inactive | inactive | inactive | inactive | inactive | inactive | inactive | inactive | inactive |  |  |  |  |  | 
5 | CCCCCCCCCCC#Cc1cn(COC(CO)CO)c(=O)[nH]c1=O |  |  | inactive | inactive | inactive | inactive | inactive | inactive | inactive | inactive | inactive | 100% | 100% | 50% | 100% | 25% | Not toxic
6 | [N-]=[N+]=NC(CCl)c1cn(COC(CO)CO)c(=O)[nH]c1=O (configuration not stated) | 0% | 0% | inactive | inactive | inactive | inactive | inactive | inactive | inactive | inactive | inactive |  |  |  |  |  | 
7 | C=Cc1cn(COC(CO)CO)c(=O)[nH]c1=O | 0% | 0% | inactive | inactive | inactive | inactive | inactive | inactive | inactive | inactive | inactive |  |  |  |  |  | 
8 | CCc1cn(COCCO)c(=O)[nH]c1=O | 0% | 0% | inactive | inactive | inactive | inactive | inactive | inactive | inactive | inactive | inactive |  |  |  |  |  | 
9 | O=c1[nH]c(=O)n(COCCO)cc1[N+](=O)[O-] | 0% | 0% | inactive | inactive | inactive | inactive | inactive | inactive | inactive | inactive | inactive |  |  |  |  |  | 
10 | [N-]=[N+]=NC(CBr)c1cn(COC(CO)CO)c(=O)[nH]c1=O (configuration not stated) | 0% | 0% | inactive | inactive | inactive | inactive | inactive | inactive | inactive | inactive | inactive |  |  |  |  |  | 
11 | CCCCCCCCCCC#Cc1cn(COCCO)c(=O)n(C#CCCCCCCCCCC)c1=O | 0% | 0% | inactive | inactive | inactive | inactive | inactive | inactive | inactive | inactive | inactive |  |  |  |  |  | 
12 | C=Cc1cn(COCCO)c(=O)[nH]c1=O | 0% | 0% | inactive | inactive | inactive | inactive | inactive | inactive | inactive | inactive | inactive |  |  |  |  |  | 
13 | O=c1[nH]c(=O)n(COC(CO)CO)cc1I [IODACYCLUR] | 0% | 0% | inactive | inactive | inactive | inactive | inactive | inactive | inactive | inactive | inactive |  |  |  |  |  | 
14 | [N-]=[N+]=NC(CBr)c1cn(COCCO)c(=O)[nH]c1=O (configuration not stated) |  |  | inactive | inactive | inactive | inactive | inactive | inactive | inactive | inactive | inactive | 100% | 100% | 50% |  | 100% | Not toxic
15 | Nc1cn(COCCO)c(=O)[nH]c1=O | 0% | 0% | inactive | inactive | inactive | inactive | inactive | inactive | inactive | inactive | inactive |  |  |  |  |  | 
16 | O=c1[nH]c(=O)n(COCCO)cc1Br | 0% | 0% | inactive | inactive | inactive | inactive | inactive | inactive | inactive | inactive | inactive |  |  |  |  |  | 
17 | [N-]=[N+]=NC(CI)c1cn(COC(CO)CO)c(=O)[nH]c1=O (configuration not stated) | 0% | 0% | inactive | inactive | inactive | inactive | inactive | inactive | inactive | inactive | inactive |  |  |  |  |  | 
18 | O=c1[nH]c(=O)n(COCCO)cc1I | 0% | 0% | inactive | inactive | inactive | inactive | inactive | inactive | inactive | inactive | inactive |  |  |  |  |  | 
19 | Cc1cn(COCCO)c(=O)[nH]c1=O | 0% | 0% | inactive | inactive | inactive | inactive | inactive | inactive | inactive | inactive | inactive |  |  |  |  |  | 
20 | O=c1[nH]c(=O)n(COCCO)cc1Cl | 0% | 0% | inactive | inactive | inactive | inactive | inactive | inactive | inactive | inactive | inactive |  |  |  |  |  | 
